Hits are enriched below; roughly 1.8% of the tested compounds scored in any of these assays.
CAL PDZ FP-1 – blocks peptide binding to the human CAL PDZ domain; purified CAL PDZ, TMR-peptide fluorescence polarization, 1 h; inhibition, % at 24.9 µM; Q9HD26; 0.92% of 300,000 active;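 active = mean inhibition of at least 30% with at least half of replicates also reaching 30%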;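 note: 0% = DMSO neutral control and 100% = excess unlabeled competitor peptide PRC23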
DDE Tn6 FP inh – DD(E)-Tn6 binding inhibition, primary FP screen; AID 720509; Fibrin DD(E) TRITC-Tn6 fluorescence polarization displacement; 0.21% of 370,000 active; inhibition, % at 8.3 µM; P02675;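 active = inhibition above a per-campaign cutoff: mean of compounds within control limits plus 3 SD, cut at about 15% in these data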;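 note: 0% = median of all compound wells on the plate and 100% = blocking peptide control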
DDE Tn7 FP inh – DD(E)-Tn7 binding inhibition, primary FP screen. P02675. FP displacement of FITC-Tn7 peptide from fibrin DD(E); 0% = median of compound wells per plate. inhibition, % at 8.3 µM. 0.13% of 370,000 active. AID 720508;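 active = inhibition above the mean of compounds falling within the control limits plus 3 SD of them, cut at about 14% in these data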;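 note: 0% = plate median of compound wells and 100% = 10 µM Aha-Tn7 peptide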
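Also added: labelled Tn7 tracer, 0.1 µM; Assay system: human fibrin DD(E) protein; Amount: 2 µM fibrin DD(E); Schedule: 10 min compound pre-incubation, 3 h probe incubation at room temperature; Repeats: one replicate per compound; Read-out basis: percent inhibition; Measured by: fluorescence polarization of the labelled Tn7 tracer.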
CAL PDZ FP-2 – human CAL PDZ-peptide interaction inhibition. Q9HD26. purified CAL PDZ, TMR-peptide fluorescence polarization, 1 h. inhibition, % at 20 µM. 0.02% of 330,000 active. AID 504414;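 active = highest replicate inhibition of at least 40%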;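 note: plate controls were DMSO neutral control wells for no effect and unlabeled competitor peptide control wells for full effect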
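Test system: purified CerCALP PDZ construct; Compound dosing: one concentration, 20 µM compound; Also added: TMR-labelled reporter peptide T*-PRC34 bound in PDZ groove; Read-out: inhibition from polarization loss; Controls: unlabelled peptide and DMSO controls; Signal: FP readout, S and P plane fluorescence; Incubation: 1 h at RT.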
ARNT TACC3 PPI – disrupts binding between human ARNT and TACC3; 0.66% of 390,000 active; Q9Y6A5; AlphaScreen His-ARNT PAS-B/GST-TACC3 binding, luminescence; TACC3 fragment carries E629A point mutation; inhibition, % at 9.99 µM;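 active = mean inhibition of replicates at least 50% and at least half of replicates each reaching 50%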;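 note: 0% = complete ARNT plus TACC3 wells and 100% = ARNT alone without TACC3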
GRK2 inh – blocks RNA aptamer binding to human GRK2; P25098; bead flow cytometry, FAM-aptamer displacement from GRK2; inhibition of aptamer binding, % at 10 µM; 0.59% of 330,000 active; AID 488847;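 active = inhibition of aptamer binding above 40%, roughly 3 SD of noise, on plates passing a quality check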;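 note: median bead fluorescence of bound FAM aptamer so fluorescent compounds give negative values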
Target sequence (P25098 whole entry, looked up): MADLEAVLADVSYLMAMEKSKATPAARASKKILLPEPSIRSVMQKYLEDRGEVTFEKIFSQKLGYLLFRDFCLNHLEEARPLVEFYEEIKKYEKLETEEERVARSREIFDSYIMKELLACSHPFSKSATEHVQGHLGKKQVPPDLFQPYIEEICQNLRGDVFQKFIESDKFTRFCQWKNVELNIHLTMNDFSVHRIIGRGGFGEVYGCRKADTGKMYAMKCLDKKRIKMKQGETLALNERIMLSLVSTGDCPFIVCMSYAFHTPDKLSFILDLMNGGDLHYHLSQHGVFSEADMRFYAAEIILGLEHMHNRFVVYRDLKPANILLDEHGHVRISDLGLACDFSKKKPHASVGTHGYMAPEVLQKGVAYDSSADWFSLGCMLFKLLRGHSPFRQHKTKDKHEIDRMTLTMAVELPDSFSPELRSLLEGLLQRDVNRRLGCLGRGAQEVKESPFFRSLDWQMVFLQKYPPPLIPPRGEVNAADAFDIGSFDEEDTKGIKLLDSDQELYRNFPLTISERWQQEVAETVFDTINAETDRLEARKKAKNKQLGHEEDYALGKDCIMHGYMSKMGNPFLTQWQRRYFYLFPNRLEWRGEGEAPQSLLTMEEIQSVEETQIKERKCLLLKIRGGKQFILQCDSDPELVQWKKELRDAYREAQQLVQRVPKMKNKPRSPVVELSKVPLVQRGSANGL
* marks the source's active call; other numbers are inactive results; x = no result shown.

SMILES	CAL PDZ FP-1	DDE Tn6 FP inh	DDE Tn7 FP inh	CAL PDZ FP-2	ARNT TACC3 PPI	GRK2 inh
C[C@H](CO)N1C[C@H](C)[C@H](CN(C)Cc2ccc(Oc3ccccc3)cc2)Oc2ccc(NC(=O)Nc3cccc4ccccc34)cc2CC1=O	0	-10	0	0	-3	0
N#CC1(NC(=O)COC(=O)c2cc(=O)[nH]c3ccccc23)CCCCC1	32*	-8	9	-2	-19	0
O=C(c1ccccc1)c1c[nH]c(C(=O)C(Cl)(Cl)Cl)c1	1	5	4	0	-7	2
CCN1CCc2c(sc(N)c2C#N)C1	x	3	6	0	3	63*
CCc1ccc(-c2cc(C(=O)NN3CCOCC3)c3ccccc3n2)cc1	-6	4	4	x	-2	1
C=CCc1c(C)nc(C)nc1N/N=C/c1ccccc1O	x	7	1	-2	64*	0
N#CCCN(Cc1cccnc1)C(=S)NC(=O)c1ccccc1	89*	3	3	-1	-2	1
COc1ccccc1NS(=O)(=O)c1cc(C(=O)NCC(c2ccco2)N(C)C)ccc1C (stereo not drawn)	6	0	3	-1	x	3
CCN(CC)C(=O)Nc1ccc(C(=O)OC)cc1	-7	11	3	-2	3	0
Cn1c(=O)c(C(=O)NNC(=O)c2ccccc2F)c(O)c2ccccc21	-1	-3	-7	-3	11	0
O=C(OCc1ccccc1)N1CCC2CC1c1cc(-c3ccccc3)ccc12 (stereo not drawn)	53*	-4	4	0	-2	x
C[C@@H]1CN([C@H](C)CO)C(=O)c2cc(NC(=O)C3CC3)ccc2O[C@H]1CN(C)C	x	x	x	x	49*	x
Cc1cc(C)nc(N2CCCC(C(=O)Nc3cccc(Cl)c3)C2)n1 (stereo not drawn)	0	2	-1	-2	-8	0
CCC(C)[C@H](NC(=O)N1CCCC1)C(=O)OC (stereo partly drawn)	-4	7	4	1	-7	3
COc1ccc(/C=C/C(Cc2cccc(C(C)=O)c2)c2ccc(C)cc2)cc1 (stereo not drawn)	x	1	-2	x	x	x
CSc1nsc(/C=C/Nc2ccc(F)cc2F)c1C#N	5	x	x	-1	x	98*
CCCNC(=O)N(C)C[C@@H]1Oc2cc(-c3cncnc3)ccc2S(=O)(=O)N([C@@H](C)CO)C[C@H]1C	x	x	x	x	-4	x
O=C(O)CN1CCN(CC(=O)O)CCN(CC(=O)O)CCN(CC(=O)O)CC1	1	5	-2	0	60*	3
O=C(CN1C(=O)NC2(CCc3ccccc32)C1=O)Nc1cccc(Cl)c1 (stereo not drawn)	-3	9	4	-1	-4	0
COCCn1c(SCC(=O)Nc2ccc3[nH]c(=O)[nH]c3c2)nc2ccccc2c1=O	-5	-5	-3	0	-4	0
Cc1c(Cl)c([N+](=O)[O-])nn1CC(=O)Nc1c(C)n(C)n(-c2ccccc2)c1=O	53*	-2	-3	-1	-3	0
Oc1ccc(Br)cc1CNc1cccc2cccnc12	-5	-7	-10	0	49*	0
Cc1cc(C(=O)N/N=C/c2cc(Cl)cc([N+](=O)[O-])c2O)c2ccccc2n1	0	-2	-5	-1	76*	0
C[C@@H]1CN([C@@H](C)CO)S(=O)(=O)c2ccc(-c3ccncc3)cc2O[C@@H]1CN(C)C	x	x	x	x	-8	x
CCOC(=O)Nc1nc(C)c(C(=O)c2ccc(Cl)cc2)s1	-4	2	-2	x	23	0
SMILES	CAL PDZ FP-1	DDE Tn6 FP inh	DDE Tn7 FP inh	CAL PDZ FP-2	ARNT TACC3 PPI	GRK2 inh
CCNC(=O)CSc1nnc(-c2cc(-c3ccc(Cl)cc3)nc3ccccc23)o1	x	-2	1	-1	-10	3
CCc1ccc(OCC(=O)N2CCc3ccccc32)cc1	38*	-3	-7	-1	-2	0
Cc1cccc(C)c1NC(=O)Cn1nnnc1N	66*	-6	2	8	-1	1
COC(=O)c1cc2ccccc2c([N+](=O)[O-])c1O	108*	-3	-2	0	-2	x
Cc1cccc(N2CCN(CC3CCCCC3)CC2)c1C	47*	5	-1	-1	-11	0
Cc1ccccc1/C=N/NC(=O)Cn1cnc([N+](=O)[O-])n1	-3	-1	-1	0	4	9
Brc1cc2c(cc1-c1nc3ccccc3s1)OCO2	-1	-3	1	-2	-2	3
C[C@@H]1CN([C@@H](C)CO)C(=O)c2cccc(NC(=O)c3ccc(-c4nccs4)cc3)c2O[C@@H]1CN(C)CC1CC1	x	x	x	x	-10	x
CC(CO)NS(=O)(=O)c1ccc(Br)cc1F (stereo not drawn)	40*	1	-5	1	-3	x
CCc1noc(C)c1C(=O)NNC(=O)c1cc(OC)cc(OC)c1	2	5	-3	1	-1	0
C/C=C/c1ccc([C@@H]2[C@@H](C#N)N(C(=O)Cc3ccccn3)[C@@H]2CO)cc1	x	x	x	x	46*	x
CCC(=O)NC(c1ccc(OC)cc1)c1c(O)ccc2ccccc12 (stereo not drawn)	-4	2	-1	-3	x	0
CCNc1nc(NCC)nc(C(=O)Nc2ccccc2)n1	-3	0	-1	-1	96*	3
CC(=O)c1sc(NC(=O)CCCc2nc3ccccc3c(=O)[nH]2)nc1-c1ccccc1	52*	-1	-4	-1	4	0
O=C(C[C@H]1C[C@H]2c3cc(NC(=O)NC4CCCCC4)ccc3O[C@H]2[C@H](CO)O1)NCC(F)(F)F	x	x	x	x	-3	x
Cc1cc(C(=O)NNC(=O)c2cccc(C(F)(F)F)c2)no1	45*	10	-5	-1	-5	0
OC(c1ccccn1)(c1ccccn1)c1ccccn1	-2	3	3	-3	75*	0
Cc1ccc(N(CC(=O)N2CCOCC2)S(C)(=O)=O)cc1	3	7	2	0	-7	2
C[C@@H]1CCCCO[C@@H](CN(C)C(=O)Nc2ccccc2)[C@H](C)CN([C@H](C)CO)C(=O)c2cc(NC(=O)CCCN(C)C)ccc2O1	x	x	x	x	-2	x
COc1ccc(OC)c(NC(=O)C(C)N2c3cccc4cccc(c34)S2(=O)=O)c1 (stereo not drawn)	73*	4	-4	0	4	0

Screening data as filed in PubChem BioAssay.
